The source made the active and inactive calls. The calls are words filed in the database; no cut-off is given here.
Columns and labels:
Mu-type opioid receptor [1] = molecular target: Mu-type opioid receptor (Homo sapiens, UniProt P35372); experiment: Displacement of [3H]-DAMGO from human MOR receptor expressed in HEK293T cell membrane assessed as inhibition constant incubated for 60 mins by MicroBeta scintillation counting method; format: cell membranes
Procedure, shortened: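 HEK293 cells stably expressing human MOR, grown in DMEM with 10% FBS and hygromycin B; membranes prepared from confluent cells. Binding buffer 50 mM Tris, 5 mM MgCl2, pH 7.4. Nonspecific binding with 10 μM naloxone. 60 min at RT, then GF/C filtration.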

[2] = molecular target: Mu-type opioid receptor (Mus musculus) (UniProt P42866); experiment: Partial agonist activity at Rluc8 fused mouse MOR transfected in HEK293T cells assessed as Nb33 recruitment at 10 uM using coelenterazine as substrate incubated for 40 mins by BRET assay relative to control; format: functional, cell-based
Mu-type opioid receptor (Mus musculus), sequence (P42866 whole entry, the tested form may be a part): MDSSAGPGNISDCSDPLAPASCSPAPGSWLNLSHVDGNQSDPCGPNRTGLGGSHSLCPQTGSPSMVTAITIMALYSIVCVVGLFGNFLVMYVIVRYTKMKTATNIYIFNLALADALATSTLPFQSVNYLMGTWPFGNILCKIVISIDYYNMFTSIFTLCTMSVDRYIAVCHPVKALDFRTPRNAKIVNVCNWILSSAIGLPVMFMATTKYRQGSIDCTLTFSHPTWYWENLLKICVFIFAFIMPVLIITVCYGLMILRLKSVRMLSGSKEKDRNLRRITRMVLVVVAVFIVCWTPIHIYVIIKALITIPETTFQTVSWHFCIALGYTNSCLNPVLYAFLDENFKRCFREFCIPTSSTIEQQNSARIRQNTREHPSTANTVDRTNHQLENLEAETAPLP
Procedure, shortened: (§1)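 HEK293T cells transiently transfected with BRET sensors (DNA:PEI 1:6), plated into poly-D-lysine plates and assayed 48 h post-transfection. Cells washed and held in D-PBS 30 min at 37 °C. Coelenterazine h 5 μM final; ligands 10 μM to 0.01 nM. At least three independent experiments in duplicate.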

[3] = molecular target: Mu-type opioid receptor (Mus musculus) (UniProt P42866); experiment: Partial agonist activity at Rluc8 fused mouse MOR transfected in HEK293T cells coexpressing wild type GRK2 assessed as arrestin-3 recruitment using coelenterazine as substrate incubated for 40 mins by BRET assay; format: functional, cell-based; procedure, shortened: as §1
D(3) dopamine receptor [4] = molecular target: T1, D(3) dopamine receptor (Homo sapiens, UniProt P35462); experiment: Displacement of [3H]N-methylspiperone from human D3R receptor expressed in HEK293T cell membrane assessed as inhibition constant incubated for 60 mins by MicroBeta scintillation counting method; format: cell membranes
T1 sequence (P35462 whole entry, the tested form may be a part): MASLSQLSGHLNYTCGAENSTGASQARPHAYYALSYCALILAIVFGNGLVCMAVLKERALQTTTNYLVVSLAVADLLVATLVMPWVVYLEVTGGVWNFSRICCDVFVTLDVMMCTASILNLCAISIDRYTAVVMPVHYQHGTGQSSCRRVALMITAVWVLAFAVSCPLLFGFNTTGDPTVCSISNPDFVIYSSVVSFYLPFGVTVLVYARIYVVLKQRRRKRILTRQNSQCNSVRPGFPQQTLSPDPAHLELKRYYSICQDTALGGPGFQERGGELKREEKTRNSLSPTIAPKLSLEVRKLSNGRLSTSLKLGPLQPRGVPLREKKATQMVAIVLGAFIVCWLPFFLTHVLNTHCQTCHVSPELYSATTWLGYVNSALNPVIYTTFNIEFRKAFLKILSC

D(3) dopamine receptor [5] = molecular target: T1, D(3) dopamine receptor; experiment: (§2) Antagonist activity at SNAP-tagged human D3R receptor transfected in HEK293T cells coexpressing wild type Galpha-oA, venus-tagged Gbeta-1 (156 to 239 residues), venus-tagged Ggamma2 (1 to 155 residues) and Rluc8 fused masGRK3ct assessed as Galpha-oA activation using coelenterazine as substrate incubated for 40 mins in presence of quinpirole by BRET based GPA assay; format: functional, cell-based
Mu-type opioid receptor [6] = molecular target: T2, Mu-type opioid receptor (Mus musculus, UniProt P42866); experiment: (§3) Partial agonist activity at Rluc8 fused mouse MOR transfected in HEK293T cells assessed as Nb33 recruitment using coelenterazine as substrate incubated for 40 mins by BRET assay; format: functional, cell-based; procedure, shortened: as §1
T2 sequence (P42866 whole entry, the tested form may be a part): as the sequence (P42866 whole entry, the tested form may be a part) above

Mu-type opioid receptor [7] = molecular target: T2, Mu-type opioid receptor; experiment: as §2, with “Partial agonist” for “Antagonist”, “mouse MOR” for “human D3R receptor”, “Galpha-i2,” for “Galpha-oA,”, “Galpha-i2” for “Galpha-oA”, “mins” for “mins in presence of quinpirole”; format: functional, cell-based; procedure, shortened: as §1
[8] = molecular target: Mu-type opioid receptor (Mus musculus) (UniProt P42866); experiment: Partial agonist activity at Rluc8 fused mouse MOR transfected in HEK293T cells coexpressing wild type GRK2 assessed as arrestin-3 recruitment at 10 uM using coelenterazine as substrate incubated for 40 mins by BRET assay relative to control; format: functional, cell-based
Procedure, shortened: (§4)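 HEK293T cells transiently transfected with BRET sensors (DNA:PEI 1:6), plated into poly-D-lysine plates and assayed 48 h post-transfection. Cells washed and held in D-PBS 30 min at 37 °C. Coelenterazine h 5 μM final; ligands 10 μM to 0.01 nM. […] At least three independent experiments in duplicate.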

[9] = molecular target: Mu-type opioid receptor (Mus musculus) (UniProt P42866); experiment: (§5) Partial agonist activity at SNAP-tagged mouse MOR transfected in HEK293T cells coexpressing wild type Galpha-i2, venus-tagged Gbeta-1 (156 to 239 residues), venus-tagged Ggamma2 (1 to 155 residues) and Rluc8 fused masGRK3ct assessed as Galpha-i2 activation at 10 uM using coelenterazine as substrate incubated for 40 mins by BRET based GPA assay relative to control; format: functional, cell-based; procedure, shortened: as §1
D(2) dopamine receptor = D(2) dopamine receptor (Homo sapiens, UniProt P14416); experiment: Displacement of [3H]N-methylspiperone from human D2L receptor expressed in HEK293T cell membrane assessed as inhibition constant incubated for 60 mins by MicroBeta scintillation counting method; format: cell membranes
D(2) dopamine receptor, sequence (P14416 whole entry): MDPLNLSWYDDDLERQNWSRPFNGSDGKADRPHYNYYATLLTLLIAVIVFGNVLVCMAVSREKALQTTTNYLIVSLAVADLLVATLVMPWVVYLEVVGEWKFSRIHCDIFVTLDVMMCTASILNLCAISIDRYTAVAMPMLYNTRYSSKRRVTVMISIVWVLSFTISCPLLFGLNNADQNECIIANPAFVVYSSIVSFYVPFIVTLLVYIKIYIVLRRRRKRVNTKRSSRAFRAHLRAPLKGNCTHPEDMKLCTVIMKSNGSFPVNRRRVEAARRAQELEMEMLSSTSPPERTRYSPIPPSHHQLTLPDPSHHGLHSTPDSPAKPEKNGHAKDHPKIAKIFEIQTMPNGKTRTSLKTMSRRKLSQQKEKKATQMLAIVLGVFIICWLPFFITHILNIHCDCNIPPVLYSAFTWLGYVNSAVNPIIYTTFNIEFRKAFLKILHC

[10] = molecular target: Mu-type opioid receptor (Mus musculus) (UniProt P42866); experiment: as §3; format: functional, cell-based; procedure, shortened: as §1
[11] = molecular target: Mu-type opioid receptor (Mus musculus) (UniProt P42866); experiment: as §5, with “activation” for “activation at 10 uM”, “assay” for “assay relative to control”; format: functional, cell-based; procedure, shortened: as §1
[12] = molecular target: Mu-type opioid receptor (Mus musculus) (UniProt P42866); experiment: Agonist activity at Rluc8 fused mouse MOR transfected in HEK293T cells coexpressing wild type GRK2 assessed as arrestin-3 recruitment at 10 uM using coelenterazine as substrate incubated for 40 mins by BRET assay relative to control; format: functional, cell-based; conditions: filed as agonist; procedure, shortened: as §4
[13] = molecular target: Mu-type opioid receptor (Mus musculus) (UniProt P42866); experiment: Agonist activity at Rluc8 fused mouse MOR transfected in HEK293T cells assessed as Nb33 recruitment at 10 uM using coelenterazine as substrate incubated for 40 mins by BRET assay relative to control; format: functional, cell-based; conditions: filed as agonist; procedure, shortened: as §4

Mu-type opioid receptor (Homo sapiens, UniProt P35372), sequence (P35372 whole entry): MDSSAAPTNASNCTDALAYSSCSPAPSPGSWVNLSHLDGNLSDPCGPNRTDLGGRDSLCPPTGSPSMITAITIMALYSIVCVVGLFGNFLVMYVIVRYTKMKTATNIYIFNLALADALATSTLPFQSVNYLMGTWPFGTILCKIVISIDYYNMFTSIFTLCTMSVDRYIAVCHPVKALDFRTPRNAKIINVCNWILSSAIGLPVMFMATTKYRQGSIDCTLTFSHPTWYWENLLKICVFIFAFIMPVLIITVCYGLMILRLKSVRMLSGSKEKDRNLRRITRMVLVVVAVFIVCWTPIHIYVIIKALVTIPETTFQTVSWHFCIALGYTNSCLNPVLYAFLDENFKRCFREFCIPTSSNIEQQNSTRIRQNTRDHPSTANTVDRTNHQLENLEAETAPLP

SMILES	Ki (Mu-type opioid receptor [1]) [nM]	Ki (D(3) dopamine receptor [4]) [nM]	Ki (D(2) dopamine receptor) [nM]	also measured
CN(C)C(=O)C(CCN1CCN(c2cccc(C(F)(F)F)n2)CC1)(c1ccccc1)c1ccccc1	1.23	–	–	–
CN(C)C(=O)C(CCN1C[C@H](O)C[C@H]1CN1CCN(c2cccc(Cl)c2Cl)CC1)(c1ccccc1)c1ccccc1	529	247	1180	Emax [2]: 12.7%; Activity [3]: inactive; Activity (D(3) dopamine receptor [5]): inactive; EC50 (Mu-type opioid receptor [6]): 3330 nM; EC50 (Mu-type opioid receptor [7]): 3450 nM; Activity [8]: inactive; Emax ([9]; filed as partial agonist): 73.6%
CN(C)C(=O)C(CCN1C[C@H](O)C[C@H]1C(=O)NCCCCN1CCN(c2cccc(C(F)(F)F)n2)CC1)(c1ccccc1)c1ccccc1	791	–	–	EC50 (Mu-type opioid receptor [7]): 470 nM
CCC1(CC)CC(OCCCNCc2cccc(C(F)(F)F)n2)(c2ccccn2)CCO1 (stereo unspecified)	2520	2700	–	–
COc1ccccc1[C@@H]1C[C@H]1NCCC(C(=O)N(C)C)(c1ccccc1)c1ccccc1 (relative stereo)	55.2	–	–	–
COc1ccsc1CNCC[C@@]1(c2ccccn2)CCOC2(CCCC2)C1 [OLICERIDINE]	–	6860	83200	Emax [2]: 31.4%; Emax [8]: 49.1%; Emax [9]: 93.2%
FC(F)(F)c1cccc(N2CCN(CCCOC3(c4ccccn4)CCOCC3)CC2)n1	2070	–	–	–
Clc1cccc(N2CCN(CCCCNCCC3(c4ccccn4)CCOCC3)CC2)c1Cl	1460	–	–	–
CN(C)C(=O)C(CCN1C[C@H](F)C[C@H]1C(=O)NCCCCN1CCN(c2nsc3ccccc23)CC1)(c1ccccc1)c1ccccc1	146	53	322	Emax [2]: inactive; Activity [3]: inactive; EC50 (D(3) dopamine receptor [5]): 90.9 nM; IC50 (D(3) dopamine receptor [5]): 91.2 nM; Activity [10]: inactive; Activity [11]: inactive; Activity [8]: inactive; Activity [9]: inactive
CN(C)C(=O)C(CCN1C[C@H](O)C[C@H]1C(=O)NCCCCN1CCN(c2cccc(Cl)c2Cl)CC1)(c1ccccc1)c1ccccc1	564	–	–	EC50 (Mu-type opioid receptor [7]): 1810 nM
CCc1cc(Cl)c(OC)c(N2CCN(CCCCc3cn(CCC(C(=O)N(C)C)(c4ccccc4)c4ccccc4)nn3)CC2)c1	2120	–	–	–
CCC1(CC)CC(OCCCNCc2cccc(Cl)c2Cl)(c2ccccn2)CCO1 (stereo unspecified)	540	1180	13400	–
CN(C)C(=O)C(CCN1CCN(c2nsc3ccccc23)CC1)(c1ccccc1)c1ccccc1	0.364	–	465	–
C[C@@H](NC(=O)[C@@H](N)Cc1ccc(O)cc1)C(=O)NCC(=O)N(C)[C@@H](Cc1ccccc1)C(=O)NCCO	–	–	–	Emax [12]: 98.7%; Emax [13]: 98.5%
CN(C)C(=O)C(CCN1C[C@H](O)C[C@H]1CN1CCN(c2cccc(C(F)(F)F)n2)CC1)(c1ccccc1)c1ccccc1	782	2700	4660	–
COc1ccc([C@@H]2C[C@H]2NCCC(C(=O)N(C)C)(c2ccccc2)c2ccccc2)cc1 (relative stereo)	81.8	–	–	–
CCC1(CC)CC(OCCCN2CCN(c3cccc(C(F)(F)F)n3)CC2)(c2ccccn2)CCO1 (stereo unspecified)	745	–	1240	–
CCc1cc(Cl)c(OC)c(N2CCN(Cc3cn(CCC(C(=O)N(C)C)(c4ccccc4)c4ccccc4)nn3)CC2)c1	2380	–	–	–

From ChEMBL document CHEMBL5360615, “Pharmacological and Physicochemical Properties Optimization for Dual-Target Dopamine D3 (D3R) and μ-Opioid (MOR) Receptor Ligands as Potentially Safer Analgesics” (J Med Chem, 2023)
